Compound activity: PubChem, several laboratories
MEKK3 PB1 HTS – MEKK3-MEK5 PB1 interaction, increase or decrease. Q99759. bead-based flow cytometry, Alexa488-MEK5 binding to MEKK3; actives lie on both sides; 0 = blocked by unlabeled MEK5, 100 = vehicle. binding response (% of control), % at 10 µM. 290,000 compounds, 1.4% hits;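 active = binding response more than 3 SD above or below the average of its plate-row segment, actives on both sides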;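 also: Alexa488 bead fluorescence after subtracting the streptavidin-only scavenger bead signal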
MEKK2 WT-MEK5 – raises or lowers MEK5 binding to wildtype human MEKK2 PB1 domain | Q9Y2U5 | bead flow cytometry, Alexa488-MEK5 binding to MEKK2 WT; actives lie on both sides | binding response (% of control), % at 10 µM | 290,000 compounds, 1.1% hits | AID 1531; in the data active = binding response below about 67% or above about 130%
Beta2AR agonist – agonists of human beta-2 adrenergic receptor inducing internalization. P07550. Am2.2-beta2AR cells, FAP receptor internalization, flow cytometry. response, % (test concentration not listed). 340,000 compounds, 0.43% hits. AID 504454;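 active = response above a set limit, near 3 SD of response in nonfluorescent compounds, cut at about 42% in these data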
Target sequence (P07550 whole entry, looked up): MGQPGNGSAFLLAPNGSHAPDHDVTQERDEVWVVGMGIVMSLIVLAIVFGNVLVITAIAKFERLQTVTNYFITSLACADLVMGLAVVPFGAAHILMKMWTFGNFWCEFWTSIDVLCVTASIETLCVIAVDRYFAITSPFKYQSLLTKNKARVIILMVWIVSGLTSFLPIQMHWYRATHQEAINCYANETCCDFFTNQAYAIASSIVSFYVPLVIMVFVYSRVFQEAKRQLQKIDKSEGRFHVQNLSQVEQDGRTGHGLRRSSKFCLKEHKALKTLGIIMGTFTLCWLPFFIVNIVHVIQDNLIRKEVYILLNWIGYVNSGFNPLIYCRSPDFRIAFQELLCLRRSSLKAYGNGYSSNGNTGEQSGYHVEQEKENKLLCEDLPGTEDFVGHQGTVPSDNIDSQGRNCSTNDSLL
MEKK2mut PB1 HTS – signal of MEK5 binding to mutant human MEKK2 PB1 domain | bead flow cytometry, Alexa488-MEK5 binding to MEKK2 mutant | percent response, % at 10 µM | 290,000 compounds, 0.35% hits | AID 1530; in the data active = percent response above about 24%, passing the limit was not always enough
Dynein cargo inh – dynein cargo transport inhibition | 3617.4 mouse cells, GR-EGFP nuclear translocation imaging; test concentration mostly 20 µM; stimulated with dexamethasone, 1 µM; hits give low values | z-score, hits read low | 220,000 compounds, 0.47% hits;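 active = plate z-score of nuclear minus cytoplasmic receptor signal below a set negative limit, without overly bright fluorescence or cell loss, cut at about -3.5 in these data, passing the limit was not always enough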;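 also: z-score of nuclear minus cytoplasmic ring GR-EGFP intensity difference per well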
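medium = tetracycline-free induction medium containing charcoal-stripped FBS | also added = 1.0 µM final dexamethasone stimulus | schedule = 48 h induction, 1 h compound, 30 min dex at 37 °C | technique = fixed, Hoechst-stained cells imaged at 10x for EGFP | measure = GR-EGFP nuclear translocation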
ATG4B inhibitor – ATG4B (human) cysteine protease inhibition | inhibition, % at 8.33 µM | Q9Y4P1 | 340,000 compounds, 0.51% hits | ATG4B cleavage of LC3-PLA2, NBD-HPC fluorescence, 1 h; in the data active = inhibition above about 40%
MEKK2wt confirm – raises or lowers MEK5 binding to wildtype human MEKK2, retest; shares compounds with MEKK3 PB1 HTS; bead flow cytometry, Alexa488-MEK5 binding to MEKK2 WT; actives lie on both sides; binding response (% of control), % at 10 µM; 5,900 compounds, 2.4% hits; AID 1892; in the data active = binding response below about 16% or above about 210%; inactive = in between
MEKK2mut-MEK5 – signal of MEK5 binding to mutant human MEKK2, retest; shares compounds with MEKK3 PB1 HTS; bead flow cytometry, Alexa488-MEK5 binding to MEKK2 mutant; percent response, % at 10 µM; 5,900 compounds, 2% hits; in the data active = percent response mostly above about 71%, no sharp cut-off; inactive = mostly below about 38%;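 also: higher means compound restores mutant binding toward wildtype level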
MEKK3-MEK5 inh – MEKK3-MEK5 PB1 inhibition, single concentration confirmation; binding response (% of control), % at 10 µM; bead flow cytometry, Alexa488-MEK5 binding to MEKK3; hits give low values; 5,900 compounds, 1.8% hits; AID 1894; shares compounds with MEKK3 PB1 HTS;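 active = binding response below 72% of control, or above a set upper limit, though filed actives all read lower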;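 also: 100% = DMSO only wells and 0% = binding blocked by excess unlabeled MEK5; lower values mean stronger disruption of MEK5 binding to MEKK3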
Active calls of the source: *; x = not tested or not shown; [ ] = another dose, or the depositor's remark. Most compounds without a hit are left out; they make up all but 2.9% or so of the library.

SMILES	MEKK3 PB1 HTS	MEKK2 WT-MEK5	Beta2AR agonist	MEKK2mut PB1 HTS	Dynein cargo inh	ATG4B inhibitor	MEKK2wt confirm	MEKK2mut-MEK5	MEKK3-MEK5 inh
Cc1cc(C(=O)NCCCN2CCN(c3cc(Cl)ccc3C)CC2)n(-c2ccccc2)n1	109	139*	-17	21	-0.76	-22	134	30	104
CSc1nnc(C)c(/C=C/NOCc2ccc(Cl)cc2)n1	105	103	1	0	0.43	-8	x	x	x
C#CCOCCOCCOCCNc1nc(N2CCN(C(=O)[C@H](CCC(=O)O)n3cc(C(N)CC(C)C)nn3)CC2)nc(N2CCN(C(=O)[C@H](Cc3cc4ccccc4[nH]3)n3cc(C(N)[C@H](C)CC)nn3)CC2)n1 (stereo partly specified)	100	109	-2	3	-1.1	-22	x	x	x
Cc1cc(C(F)F)nn1CC(=O)NCc1ccccc1F	141*	107	4	3	0.33	-3	104	-3	103
Cc1[nH]c2ccccc2c1/C=N/NC(=O)c1cccc([N+](=O)[O-])c1	61	65	0	-13	1.6	-8	x	x	x
CC1(C)NC(=O)N(CCOc2ccc([N+](=O)[O-])cc2)C1=O	42*[inhibitor]	49	5	-40	0.65	1	97	0	100
Cc1ccc(-c2csc3nc4c5ccccc5c(NCCCN5CCOCC5)nn4c(=O)c23)cc1	103	145*	x	15	-0.18	x	175	34	105
Cc1c(C(=O)NCCc2ccccc2)oc2ccc(S(=O)(=O)N3CCOCC3)cc12	125*	116	4	6	-0.97	-8	104	2	102
CCCCN1/C(=C/c2ccc3ccccc3[n+]2CC)Sc2ccccc21	93	59	x	-10	0.13	-4	x	x	x
CCOCCCn1c(=S)[nH]c2cc(C(=O)N3CCN(C)CC3)ccc2c1=O	70*[inhibitor]	80	-9	-14	0.053	-3	93	-11	95
CCOC(=O)CSc1nnc(CNc2cccc(Cl)c2)n1-c1ccccc1	79	79	7	-9	-1.3	-5	x	x	x
CCOC(=O)CNC(=O)CSc1nc(-c2ccc(C)cc2)ns1	129*	119	19	2	-0.86	-4	117	6	100
O=C(N/C(=C/c1cccc(Br)c1)c1nc(=S)[nH][nH]1)c1ccccc1	100	101	5	3	-2.2	-9	x	x	x
Cc1nn2c(N3CCOCC3)cc(C(C)(C)C)nc2c1-c1ccccc1	109	107	-4	8	x	-6	x	x	x
O=C(/C=C/c1ccccc1)Nc1cc(S(=O)(=O)N2CCOCC2)ccc1N1CCOCC1	x	x	9	x	x	-11	x	x	x
COc1ccc(CCNC(=O)CSc2ccc(Br)cc2)cc1OC	118	111	0	-1	-1	-7	x	x	x
COc1ccc(C2CC(c3cccc(Cl)c3)=NN2c2ccc(S(N)(=O)=O)cc2)cc1 (stereo unspecified)	x	x	6	x	x	13	x	x	x
NC(=O)N/N=C/c1coc2ccc(O)cc2c1=O	45*[inhibitor]	55	2	-31	0.4	-3	101	-2	100
COCCNC(=O)c1cn(C)c2ccccc2c1=O	70*[inhibitor]	74	-7	-14	-0.77	-31	98	-8	96
COc1ccc(/C=N/NC(=O)c2nc(-c3ccccc3)n(-c3ccccc3)n2)cc1OC	151*	108	-7	1	0.58	1	102	4	105
COc1ccc([N+](=O)[O-])cc1NC(=O)c1ccc(C)o1	187*	109	-1	1	0.025	-9	96	-1	95
